Measurements taken from ChEMBL document CHEMBL1136807, “CC-1065 analogues bearing different DNA-binding subunits: synthesis, antitumor activity, and preliminary toxicity study” (J Med Chem, 2003).

Key:
Mus musculus [1] = test: Weight change in mice bearing L1210 leukemia after administration of 70 […] compound; type: functional
Mus musculus [2] = test: Weight change in mice bearing L1210 leukemia after administration of 42 […] compound; type: functional
Mus musculus [3] = test: Increase in life span of mice bearing L1210 leukemia after administration of 70 […] compound; toxic; type: functional, organism-based; design: dose 70 […]
Mus musculus [4] = test: Weight change in mice bearing L1210 leukemia after administration of 25 […] compound; type: functional
Mus musculus [5] = test: Days until first mouse died treated with 100 […] compound; type: functional
Procedure, shortened: (§1)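 Delayed-toxicity study in non-tumor-bearing BDF1 mice: single ip dose given on day 0, then animals observed for up to 180 days. Recorded the day the first mouse died and the number of mice alive on day 180, with 6–8 mice per group.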

Mus musculus [6] = test: Increase in life span of mice bearing L1210 leukemia after administration of 25 […] compound; type: functional
Procedure, shortened: (§2)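 In vivo antitumor test in mice bearing L1210 leukemia, read out as increase in life span (ILS). Body weight was monitored. The optimal dose was defined as the dose giving the best antitumor efficacy with body weight loss ≤15%.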

L1210 = test: Compound was tested in vitro against L1210 leukemia cells; type: functional, cell-based; details: Mus musculus
Procedure, shortened: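 L1210 murine leukemia cells exposed to drug for 48 h; IC50 reported in nM.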

Mus musculus [7] = test: Number of mice surviving on day 180 treated with 100 […] compound; 4/8; type: functional, organism-based
Mus musculus [8] = test: Increase in life span of mice bearing L1210 leukemia after administration of 42 […] compound; type: functional; procedure, shortened: as §2
Mus musculus [9] = test: Number of mice bearing L1210 leukemia that survived after 30 days, after administration of 70 […] compound; type: functional; procedure, shortened: as §2
Mus musculus [10] = test: Number of mice bearing L1210 leukemia that survived after 30 days, after administration of 25 […] compound; type: functional; procedure, shortened: as §2
Mus musculus [11] = test: Number of mice bearing L1210 leukemia that survived after 30 days, after administration of 42 µg/kg compound
Mus musculus [12] = test: Weight change in mice bearing L1210 leukemia after administration of 100 […] compound; type: functional
Mus musculus [13] = test: Number of mice bearing L1210 leukemia that survived after 30 days, after administration of 100 […] compound; type: functional; procedure, shortened: as §2
Mus musculus [14] = test: Increase in life span of mice bearing L1210 leukemia after administration of 45 […] compound; type: functional; procedure, shortened: as §2
Mus musculus [15] = test: Increase in life span of mice bearing L1210 leukemia after administration of 100 […] compound; type: functional; procedure, shortened: as §2
Mus musculus [16] = test: Weight change in mice bearing L1210 leukemia after administration of 67 […] compound; type: functional
Mus musculus [17] = test: Number of mice surviving on day 180 treated with 100 […] compound; 5/8; type: functional, organism-based
Mus musculus [18] = test: Number of mice bearing L1210 leukemia that survived after 30 days, after administration of 67 […] compound; type: functional; procedure, shortened: as §2
Mus musculus [19] = test: Increase in life span of mice bearing L1210 leukemia after administration of 67 […] compound; type: functional; procedure, shortened: as §2
Mus musculus [20] = test: Number of mice bearing L1210 leukemia that survived after 30 days, after administration of 45 µg/kg compound
Mus musculus [21] = test: Weight change in mice bearing L1210 leukemia after administration of 45 […] compound; type: functional
Mus musculus [22] = test: Increase in life span of mice bearing L1210 leukemia after administration of 70 mg/kg compound; type: functional; procedure, shortened: as §2
Mus musculus [23] = test: Number of mice surviving on day 180 treated with 100 […] compound; 2/8; type: functional, organism-based; procedure, shortened: as §1
Mus musculus [24] = test: Number of mice surviving on day 180 treated with 100 […] compound; 7/7; type: functional, organism-based
Mus musculus [25] = test: Increase in life span of mice bearing L1210 leukemia after administration of 30 […] compound; type: functional; procedure, shortened: as §2
Mus musculus [26] = test: Number of mice bearing L1210 leukemia that survived after 30 days, after administration of 30 ug/kg compound
Mus musculus [27] = test: Weight change in mice bearing L1210 leukemia after administration of 30 […] compound; type: functional
Mus musculus [28] = test: Days until first mouse died treated with 100 […] compound; no death; type: functional, organism-based

Structure (SMILES) | Weight change (Mus musculus [1]) | Weight change (Mus musculus [2]) | Weight change (Mus musculus [4]) | Days (Mus musculus [5]) | ILS at 25 mg/kg (Mus musculus [6]) | IC50 (L1210) | ILS at 42 mg/kg (Mus musculus [8]) | Survivors (Mus musculus [9]) | Survivors (Mus musculus [10]) | Survivors (Mus musculus [11]) | ILS at 45 mg/kg (Mus musculus [14]) | Weight change (Mus musculus [16]) | Survivors (Mus musculus [18]) | ILS at 67 mg/kg (Mus musculus [19]) | Survivors (Mus musculus [20]) | Weight change (Mus musculus [21]) | further results
CC(=O)Nc1ccc2oc(C(=O)Nc3ccc4[nH]c(C(=O)N5C[C@@H](CCl)c6c5cc(O)c5ccccc65)cc4c3)cc2c1 | -18% | -7% | 12% | 8 | 120% | 0.65 nM | 67% | 0 | 1 | 0 |  |  |  |  |  |  | ILS (Mus musculus [3]): Toxic; No. of mice (Mus musculus [7]): Mice surviving 4/8
COc1ccc2[nH]c(C(=O)Nc3ccc4[nH]c(C(=O)N5CC(CCl)c6c5cc(O)c5ccccc65)cc4c3)cc2c1 (racemic) |  |  |  | 35 |  | 5.7 nM |  |  |  |  | 93% | 3% | 0 | 93% | 0 | 2% | Weight change (Mus musculus [12]): -15%; Survivors (Mus musculus [13]): 0; ILS at 100 mg/kg (Mus musculus [15]): 53%; No. of mice (Mus musculus [17]): Mice surviving 5/8
CC(=O)Nc1ccc2[nH]c(C(=O)Nc3ccc4[nH]c(C(=O)N5C[C@@H](CCl)c6c5cc(O)c5ccccc65)cc4c3)cc2c1 | -6% | 5% | 7% | 49 | 173% | 1.2 nM | 133% | 0 | 1 | 0 |  |  |  |  |  |  | ILS (Mus musculus [22]): 80%; No. of mice (Mus musculus [23]): Mice surviving 2/8
O=C(Nc1ccc2[nH]c(C(=O)N3CC(CCl)c4c3cc(O)c3ccccc43)cc2c1)c1cc2cc(F)ccc2o1 (racemic) |  |  |  |  |  | 0.85 nM |  |  |  |  | 107% | 0% | 0 | 147% | 0 | 5% | No. of mice (Mus musculus [24]): Mice surviving 7/7; ILS at 30 mg/kg (Mus musculus [25]): 67%; Survivors (Mus musculus [26]): 0; Weight change (Mus musculus [27]): 5%; Days (Mus musculus [28]): No death
CC(=O)Nc1ccc2oc(C(=O)Nc3ccc4[nH]c(C(=O)N5CC(CCl)c6c5cc(O)c5ccccc65)cc4c3)cc2c1 (racemic) |  |  |  |  |  | 1.2 nM |  |  |  |  |  |  |  |  |  |  | 
